Results gathered from unrelated publications.
Compare with care: the assays were run in different laboratories.
Target: Inhibitor of nuclear factor kappa-B kinase subunit epsilon (IKBKE, Homo sapiens, UniProt Q14164)
Effect on: enzyme activity
Residues used in one study (Q14164 1-716): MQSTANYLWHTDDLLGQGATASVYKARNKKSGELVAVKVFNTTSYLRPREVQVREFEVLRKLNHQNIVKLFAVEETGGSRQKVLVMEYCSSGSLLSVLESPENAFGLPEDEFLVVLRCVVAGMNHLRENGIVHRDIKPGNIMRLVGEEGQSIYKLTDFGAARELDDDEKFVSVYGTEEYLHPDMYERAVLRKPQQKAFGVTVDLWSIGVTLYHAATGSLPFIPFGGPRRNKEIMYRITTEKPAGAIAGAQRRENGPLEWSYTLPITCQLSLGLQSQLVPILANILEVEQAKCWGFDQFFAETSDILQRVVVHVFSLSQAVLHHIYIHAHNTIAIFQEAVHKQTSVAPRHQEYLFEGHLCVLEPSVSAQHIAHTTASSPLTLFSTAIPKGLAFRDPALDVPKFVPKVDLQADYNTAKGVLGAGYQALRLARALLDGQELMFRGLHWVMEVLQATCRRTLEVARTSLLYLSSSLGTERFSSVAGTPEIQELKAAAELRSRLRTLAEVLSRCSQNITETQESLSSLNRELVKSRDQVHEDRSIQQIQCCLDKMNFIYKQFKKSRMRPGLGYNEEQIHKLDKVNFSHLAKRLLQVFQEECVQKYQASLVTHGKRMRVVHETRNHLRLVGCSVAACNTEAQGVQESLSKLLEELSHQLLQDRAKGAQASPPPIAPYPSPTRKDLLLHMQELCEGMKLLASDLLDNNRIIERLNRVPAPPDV

COc1cc(Cl)c(C(=O)N[C@@H](CN[C@H]2CC[C@@H](N)CC2)Cc2ccc(C#N)cc2)cc1-c1ccc(CN[C@H](C)c2ccc(C)cc2)o1 — remaining activity (inhibitor; 1 µM): 89%
Cc1sc(C(=O)NC2COC2)cc1-n1cc(NC(=O)Nc2c(F)cccc2Cl)cn1 — remaining activity (inhibitor; 10 µM): 116%
Cn1c(=O)n(-c2ccc(C(C)(C)C#N)cc2)c2c3cc(-c4cnc5ccccc5c4)ccc3ncc21 — remaining activity (inhibitor; 10 µM): 86%
Cc1nn(CC(F)(F)F)cc1Nc1ncc(C2CC2)c(NCCc2c[nH]cn2)n1 — remaining activity (inhibitor, radiometric; 1 µM): 95%
COc1cc(Nc2cnc(C#N)c(O[C@H](C)CN(C)C)n2)ncc1-c1cnn(C)c1 — remaining activity (inhibitor, radiometric; 10 µM): 84%
O=C(NCCCNc1nc(Nc2cccc(NC(=O)N3CCCC3)c2)ncc1I)c1cccs1 — remaining activity (inhibitor, radiometric; 1 µM): 2%
O=C(Nc1cnn(-c2csc(C(=O)NC3COC3)c2)c1)Nc1c(F)cccc1Cl — remaining activity (inhibitor; 5 µM): 96.8%
CC(C)(C)c1nc(-c2cccc(NS(=O)(=O)c3c(F)cccc3F)c2F)c(-c2ccnc(N)n2)s1 — remaining activity (inhibitor, radiometric; 1 µM): 97%
O=c1cc(-c2cccc3c2Sc2ccccc2S3)oc(N2CCOCC2)c1 — remaining activity (inhibitor; 0.5 µM): 96.5%
Brc1cnc(Nc2cccc(CN3CCOCC3)c2)nc1NCCc1c[nH]cn1 — remaining activity (inhibitor, radiometric; 1 µM): 36%
O=C1Nc2ccc(Cl)cc2C1=Cc1cc(Cl)c(O)c(Cl)c1 — remaining activity (0.5 µM): 94.7%
NS(=O)(=O)c1ccc(CNc2nc(Nc3cccc(CN4CCOCC4)c3)ncc2Br)cc1 — remaining activity (inhibitor, radiometric; 1 µM): 32%
O=c1c2ccccc2[nH]c(=S)n1CCN1CCC(=C(c2ccc(F)cc2)c2ccc(F)cc2)CC1 — remaining activity (inhibitor; 0.5 µM): 101%
O=C(NCCCNc1nc(Nc2cccc(NC(=O)N3CCCC3)c2)ncc1C1CC1)C1CCC1 — remaining activity (inhibitor, radiometric; 1 µM): 3%
Nc1ncnc2occ(-c3ccc(NC(=O)Nc4cc(C(F)(F)F)ccc4F)cc3)c12 — remaining activity (inhibitor; 20 µM): 12%
